The source of these data is ChEMBL document CHEMBL4257525, “Synthesis and biological evaluation of new 3-amino-2-azetidinone derivatives as anti-colorectal cancer agents” (Medchemcomm, 2018).

Structures are written as SMILES.

System in one experiment: not listed separately
The experiment is described as follows: Inhibition of porcine brain tubulin polymerization measured for 15 mins by spectrophotometric method. The arrangement: species or system Sus scrofa.
Conditions: not given
The method, boiled down: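 Lyophilized purified tubulin resuspended at 2.5 mg mL-1 in assembly buffer (80 mM PIPES pH 6.9, 1 mM MgCl2, 2 mM EGTA, 10% glycerol), mixed with 1 mM GTP and varying compound concentrations; 0.2% v/v DMSO vehicle control. Assembly read at 340 nm, 37 °C. IC50 = concentration inhibiting polymerization by 50%, from four-parameter logistic fit.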
In the case of `COc1ccc([C@H]2[C@H](NC(C)=O)C(=O)N2c2cc(OC)c(OC)c(OC)c2)cc1O` (relative stereo), the midpoint of inhibition, the IC50, lay at 5050 nM.

The next experiment relates to SW48. In words: Antiproliferative activity against human SW48 cells after 72 hrs by MTT assay. Format: functional, cell-based. The note with it: SW48, 72 h. In a few lines:
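SW48 colorectal adenocarcinoma cells grown in RPMI-1640 with 10% FBS, 2 mM L-glutamine and penicillin/streptomycin at 37 °C, 5% CO2. 8000 cells per well exposed to a range of compound concentrations (in DMSO) for 72 h. MTT then added for 2 h at 37 °C, formazan solubilized, absorbance read at 570 nm. Triplicates in three independent experiments. IC50 from a four-parameter logistic fit against 0.1% DMSO controls.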
The compound `COc1ccc([C@H]2[C@H](NC(=O)[C@H](C)N)C(=O)N2c2cc(OC)c(OC)c(OC)c2)cc1O` (relative stereo) had a half-maximal inhibitory concentration (IC50) of 90.6 nM.
Still for that read-out and setting: next, `COc1ccc([C@H]2[C@H](NC(=O)C3CCCCC3)C(=O)N2c2cc(OC)c(OC)c(OC)c2)cc1O` (relative stereo): 244 nM.
Still for that read-out and setting: next, `COc1ccc([C@H]2[C@H](NC(C)=O)C(=O)N2c2cc(OC)c(OC)c(OC)c2)cc1O` (relative stereo): 14 nM; `COc1ccc([C@H]2[C@H](NC(=O)c3ccc(F)cc3)C(=O)N2c2cc(OC)c(OC)c(OC)c2)cc1O` (relative stereo): 384 nM; `COc1ccc(C(=O)N[C@@H]2C(=O)N(c3cc(OC)c(OC)c(OC)c3)[C@H]2c2ccc(OC)c(O)c2)cc1` (relative stereo): 108 nM.
On to `COc1ccc([C@H]2[C@H](NC(=O)c3ccc(Cl)cc3)C(=O)N2c2cc(OC)c(OC)c(OC)c2)cc1O`, for which the half-inhibitory concentration (IC50) stood at 271 nM.
As to `COc1ccc([C@H]2[C@H](NC(=O)c3ccco3)C(=O)N2c2cc(OC)c(OC)c(OC)c2)cc1O` (relative stereo), the midpoint of inhibition, the IC50, lay at 18.6 nM.
For the compound `COc1ccc([C@H]2[C@H](NC(=O)Cc3c[nH]c4ccccc34)C(=O)N2c2cc(OC)c(OC)c(OC)c2)cc1O` (relative stereo), inhibition was half-maximal at 49.4 nM (IC50).
Same read-out and setting: the figure for `COc1ccc([C@H]2[C@H](NC(=O)c3ccc4ccccc4c3)C(=O)N2c2cc(OC)c(OC)c(OC)c2)cc1O` (relative stereo) is 220 nM.
Still for that read-out and setting: next, `COc1ccc([C@H]2[C@H](NC(=O)c3cc(OC)c(OC)c(OC)c3)C(=O)N2c2cc(OC)c(OC)c(OC)c2)cc1O` (relative stereo): 564 nM.
